Reference: ChEMBL document CHEMBL4428100, “Versatile Picklocks To Access All Opioid Receptors: Tuning the Selectivity and Functional Profile of the Cyclotetrapeptide c[Phe-d-Pro-Phe-Trp] (CJ-15,208)” (J Med Chem, 2016)
Active and inactive are the calls of the source. The calls are words filed in the database; no cut-off is given here. Non-standard residues stand in square brackets, D forms with d. Residues, ends and D or L forms follow the SMILES beside them.

Tests used:
[1] = target: T1, Kappa-type opioid receptor (Homo sapiens, UniProt P41145); experiment: Displacement of [3H]U69,593 from human KOR expressed in HEK293 cell membranes incubated for 90 mins by liquid scintillation counting
T1 sequence (P41145 whole entry): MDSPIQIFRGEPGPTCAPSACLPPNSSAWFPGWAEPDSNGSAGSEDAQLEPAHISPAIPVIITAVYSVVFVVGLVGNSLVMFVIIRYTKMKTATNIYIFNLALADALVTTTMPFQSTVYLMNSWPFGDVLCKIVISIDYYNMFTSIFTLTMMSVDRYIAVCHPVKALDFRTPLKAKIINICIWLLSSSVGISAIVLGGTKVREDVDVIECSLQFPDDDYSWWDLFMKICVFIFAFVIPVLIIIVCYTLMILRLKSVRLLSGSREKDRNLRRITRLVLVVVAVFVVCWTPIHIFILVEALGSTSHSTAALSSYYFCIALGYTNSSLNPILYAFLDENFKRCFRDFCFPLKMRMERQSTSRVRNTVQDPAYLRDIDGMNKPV
In short: (§1)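 Compound (10^-12 to 10^-4 M) incubated 90 min at 25°C in 100 mM Tris-HCl with 0.3% BSA. Cold ligands define nonspecific binding. Filters presoaked in 0.3% polyethylenimine; liquid scintillation counting. Ki from IC50 by Cheng-Prusoff; triplicate.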

[2] = target: T2, Delta-type opioid receptor (Homo sapiens, UniProt P41143); experiment: Displacement of [3H]diprenorphine from human DOR expressed in HEK293 cell membranes incubated for 90 mins by liquid scintillation counting
T2 sequence (P41143 whole entry): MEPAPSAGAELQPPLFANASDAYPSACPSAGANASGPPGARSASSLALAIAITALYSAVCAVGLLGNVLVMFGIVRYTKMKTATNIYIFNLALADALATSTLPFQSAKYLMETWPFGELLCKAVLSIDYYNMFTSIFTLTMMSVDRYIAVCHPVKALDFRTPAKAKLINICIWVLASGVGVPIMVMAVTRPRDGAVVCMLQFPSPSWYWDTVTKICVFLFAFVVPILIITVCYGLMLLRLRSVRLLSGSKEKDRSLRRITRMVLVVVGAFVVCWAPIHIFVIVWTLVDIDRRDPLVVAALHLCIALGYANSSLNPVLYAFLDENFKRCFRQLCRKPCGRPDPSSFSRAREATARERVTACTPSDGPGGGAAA

Mu-type opioid receptor [3] = target: T3, Mu-type opioid receptor (Homo sapiens, UniProt P35372); experiment: Displacement of [3H]DAMGO from human MOR expressed in HEK293 cell membranes incubated for 90 mins by liquid scintillation counting; in short: as §1
T3 sequence (P35372 whole entry): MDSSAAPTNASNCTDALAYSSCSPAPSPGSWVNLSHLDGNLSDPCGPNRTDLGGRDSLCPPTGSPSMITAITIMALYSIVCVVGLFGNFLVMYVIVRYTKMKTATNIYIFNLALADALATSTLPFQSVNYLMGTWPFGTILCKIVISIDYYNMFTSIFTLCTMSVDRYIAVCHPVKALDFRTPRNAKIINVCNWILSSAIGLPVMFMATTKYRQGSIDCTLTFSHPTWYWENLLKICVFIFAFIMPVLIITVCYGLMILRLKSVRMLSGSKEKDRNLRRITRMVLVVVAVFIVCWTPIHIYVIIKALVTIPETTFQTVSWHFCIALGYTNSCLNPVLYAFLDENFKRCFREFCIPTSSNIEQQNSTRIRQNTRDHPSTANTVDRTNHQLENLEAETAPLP

[4] = target: T1, Kappa-type opioid receptor; experiment: Binding affinity to KOR (unknown origin)
In short: (§2)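 Displacement binding on membranes from HEK-293 cells stably expressing cloned human receptors; radioligand [³H]diprenorphine for DOR, [³H]U69,593 for KOR. Compounds tested at 10⁻¹²–10⁻⁴ M, incubated 90 min at 25°C in 100 mM Tris-HCl with 0.3% BSA. Nonspecific binding defined with cold ligand. Filter-bound radioactivity counted by liquid scintillation. Ki from IC50 via Cheng-Prusoff. Run in triplicate.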

Mu-type opioid receptor [5] = target: T3, Mu-type opioid receptor; experiment: Displacement of [3H]DAMGO from human MOR expressed in HEK293 cell membranes at […] incubated for 90 mins by liquid scintillation counting
[6] = Stability in mouse serum after 3 hrs by RP-HPLC and ESI-MS analysis; assay type: ADME, cell-free
In short: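 Compound incubated in mouse serum for 3 h to assess enzymatic stability.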

Mus musculus [7] = experiment: Antinociceptive activity in mouse model of visceral pain assessed as reduction in AcOH-induced stretching or writhing responses at 10 mg/kg, ip 5 mins before AcOH challenge and co-administered with 10 mg/kg, ip KOR antagonist norBNI 10 mins before compound dosing; assay type: functional, organism-based
Mu-type opioid receptor [8] = target: T3, Mu-type opioid receptor; experiment: Antagonist activity at human MOR expressed in HEK293 cells assessed as reduction of DAMGO-induced inhibition of forskolin-induced cAMP accumulation by EIA method; assay type: functional, cell-based
Mus musculus [9] = experiment: Effect on circling behavior in mouse model of visceral pain at 0.5 to 10 mg/kg, ip dosed 5 mins before AcOH challenge measured within 6 hrs; assay type: ADME, organism-based; details: in vivo
Mus musculus [10] = experiment: Antinociceptive activity in mouse model of visceral pain assessed as reduction in AcOH-induced stretching or writhing responses dosed intraperitoneally 5 mins before AcOH challenge; assay type: functional
In short: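 Mice given 0.6% w/v AcOH in water ip (0.1 ml/10 g). Compound (0.5-10 mg/kg) or vehicle given ip 5 min earlier. Stretching/writhing counted for 10 min after AcOH. 6-8 mice per group, mean ± SEM; ED50 derived from the dose-response; Dunnett test after ANOVA.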

[11] = Toxicity in mouse model of visceral pain assessed as induction of straub tail at 0.5 to 10 mg/kg, ip dosed 5 mins before AcOH challenge measured within 6 hrs; assay type: organism-based; details: in vivo
[12] = target: T2, Delta-type opioid receptor; experiment: Antagonist activity at human DOR expressed in HEK293 cells assessed as reduction of DPDPE-induced inhibition of forskolin-induced cAMP accumulation by EIA method; assay type: functional, cell-based
In short: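 HEK-293 cells stably expressing hDOR, in serum-free medium with 0.5 mM IBMX, exposed 15 min at 37°C to 10 μM forskolin plus 10 μM DPDPE, with or without compound (0.001 nM-100 μM). cAMP by EIA kit. Triplicate determinations; IC50 as mean ± SE of 5-6 independent experiments.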

Mus musculus [13] = experiment: Antinociceptive activity in mouse model of visceral pain assessed as reduction in AcOH-induced stretching or writhing responses at 10 mg/kg, ip 5 mins before AcOH challenge and co-administered with 30 mg/kg, ip opioid antagonist NLX 15 mins before compound dosing; assay type: functional, organism-based
Mus musculus [14] = experiment: Effect on spontaneous locomotor activity in mouse model of visceral pain at 0.5 to 10 mg/kg, ip dosed 5 mins before AcOH challenge measured within 6 hrs; assay type: ADME, organism-based; details: in vivo
Mus musculus [15] = experiment: Antinociceptive activity in mouse model of visceral pain assessed as reduction in AcOH-induced stretching or writhing responses at 10 mg/kg, ip 5 mins before AcOH challenge and co-administered with 10 mg/kg, ip DOR antagonist NTD 30 mins before compound dosing; assay type: functional, organism-based
Mu-type opioid receptor [16] = target: T3, Mu-type opioid receptor; assay type: functional, cell-based, HEK293
[17] = target: T1, Kappa-type opioid receptor; experiment: Antagonist activity at human KOR expressed in HEK293 cells assessed as reduction of U50,488-induced inhibition of forskolin-induced cAMP accumulation by EIA method; assay type: functional, cell-based
Mus musculus [18] = experiment: Effect on grooming behavior in mouse model of visceral pain at 0.5 to 10 mg/kg, ip dosed 5 mins before AcOH challenge measured within 6 hrs; assay type: ADME, organism-based; details: in vivo
Mu-type opioid receptor [19] = target: T3, Mu-type opioid receptor; experiment: Agonist activity at human MOR expressed in HEK293 cells assessed as inhibition of forskolin-induced cAMP accumulation at 10^-12 to 10^-4 M by EIA method; assay type: functional, cell-based
In short: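 Whole HEK-293 cells stably expressing hMOR, in serum-free medium with 0.5 mM IBMX, exposed 15 min at 37°C to 10 μM forskolin with or without compound (0.001 nM-100 μM). cAMP measured by EIA kit. Triplicate determinations; IC50 and Emax (% vehicle) as mean ± SE of 5-6 independent experiments.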

[20] = Antagonist activity against KOR in rabbit vas deferens smooth muscles assessed as inhibition of asimadoline-induced response; details: Oryctolagus cuniculus
[21] = target: T2, Delta-type opioid receptor; experiment: Binding affinity to DOR (unknown origin); in short: as §2
Mu-type opioid receptor [22] = target: T3, Mu-type opioid receptor; experiment: Binding affinity to MOR (unknown origin)
In short: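 Test compounds were run at 10⁻¹²-10⁻⁴ M, incubated 90 min at 25°C in 100 mM Tris-HCl with 0.3% BSA. Nonspecific binding was defined with cold ligand. Filter-trapped radioactivity was counted by liquid scintillation, with filters presoaked in 0.3% polyethylenimine. Assays were run in triplicate. Ki was derived from IC50 by Cheng-Prusoff.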

With C[C@H]1NC(=O)[C@H](Cc2c[nH]c3ccccc23)NC(=O)[C@H](Cc2ccccc2)NC(=O)[C@H]2CCCN2C1=O the Ki [1] was > 100000 nM, the Ki [2] was > 100000 nM and the Ki (Mu-type opioid receptor [3]) was > 100000 nM.
In the case of O=C1CNC(=O)[C@H](Cc2ccccc2)NC(=O)[C@@H](Cc2c[nH]c3ccccc23)NC(=O)[C@H]2CCCN2C(=O)[C@H](Cc2ccc(O)cc2)N1 (cyclo(FGY[dP][dW])), the Activity [4] is reported as 1 ×10⁻⁸ M.
In the case of Cn1cc(C[C@@H]2NC(=O)[C@H](Cc3ccccc3)NC(=O)[C@H]3CCCN3C(=O)[C@H](Cc3ccccc3)NC2=O)c2ccccc21, the Ki [1] is reported as > 100000 nM, the Ki [2] is reported as > 100000 nM and the inhibition (Mu-type opioid receptor [5]) is reported as < 50%.
For C[C@@H]1NC(=O)[C@H](Cc2c[nH]c3ccccc23)NC(=O)[C@@H](Cc2ccccc2)NC(=O)[C@H]2CCCN2C1=O, the Ki [1] was > 100000 nM, the Ki [2] was > 100000 nM and the Ki (Mu-type opioid receptor [3]) was > 100000 nM.
In the case of O=C1NCCC(=O)N2CCC[C@@H]2C(=O)N[C@@H](Cc2ccccc2)C(=O)N[C@H]1Cc1c[nH]c2ccccc12, the Stability [6] is reported as “Stable”, the Ki [1] is reported as > 100000 nM and the Activity (Mus musculus [7]) is reported as “Active”. The inhibition (Mu-type opioid receptor [8]) was “inactive”, the Activity (Mus musculus [9]) was “Non-Toxic” and the Ki [2] was > 100000 nM. The inhibition (Mus musculus [10]) was “Dose-dependent effect”, the ED50 (Mus musculus [10]; ip) was 0.64 mg/kg and the Activity [11] was “Non-Toxic”. For the same molecule, the inhibition [12] was “inactive”, the Activity (Mus musculus [13]) was “inactive” and the Activity (Mus musculus [14]) was “Non-Toxic”. For the same molecule, the Activity (Mus musculus [15]) was “Active”, the IC50 (Mu-type opioid receptor [16]) was 6.1 nM and the inhibition [17] was “inactive”. The Activity (Mus musculus [18]) was “Non-Toxic” and the Ki (Mu-type opioid receptor [3]) was 4.1 nM.
With O=C1NCCCC(=O)N2CCC[C@@H]2C(=O)N[C@@H](Cc2ccccc2)C(=O)N[C@H]1Cc1c[nH]c2ccccc12 the Ki [1] was > 100000 nM, the inhibition (Mu-type opioid receptor [8]) was “inactive” and the Ki [2] was 3.08 nM. The inhibition [12] was “Dose-dependent effect”, the inhibition (Mu-type opioid receptor [5]) was < 50% and the IC50 (Mu-type opioid receptor [16]) was 183 nM. For the same molecule, the inhibition [17] was “inactive” and the Activity (Mu-type opioid receptor [19]) was “inactive”.
With O=C1N[C@@H](Cc2ccccc2)C(=O)N2CCC[C@@H]2C(=O)N[C@@H](Cc2ccccc2)C(=O)N[C@H]1Cc1c[nH]c2ccccc12 (cyclo(FWF[dP])) the EC50 [20] was 1300 nM, the IC50 [4] was 47 nM and the Ki [1] was 32 nM. The IC50 [21] was 2600 nM, the Ki [2] was > 100000 nM and the IC50 (Mu-type opioid receptor [22]) was 260 nM. It also gave a Ki (Mu-type opioid receptor [3]) of 127 nM.
For Cn1cc(C[C@H]2NC(=O)[C@H](Cc3ccccc3)NC(=O)[C@H]3CCCN3C(=O)[C@H](Cc3ccccc3)NC2=O)c2ccccc21, the Ki [1] was > 100000 nM, the Ki [2] was > 100000 nM and the Ki (Mu-type opioid receptor [3]) was > 100000 nM.
